In ChEMBL document CHEMBL4402513, “Bio-Inspired Dual-Selective BCL-2/c-MYC G-Quadruplex Binders: Design, Synthesis, and Anticancer Activity of Drug-like Imidazo[2,1-i]purine Derivatives” (J Med Chem, 2020):
Active and inactive are the calls of the source. No cut-off for these calls is given here.

Experiments:
[1] = test system: Quadruplex DNA; experiment: Binding affinity to synthetic c-MYC G4 quadruplex DNA assessed as change in melting temperature at 10 molar equiv to DNA measured after 10 mins by circular dichroism melting analysis; assay type: nucleic-acid assay
Summary of the method: (§1)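 CD melting of folded DNA (G4 10 µM, duplex 15 µM) in 20 mM KCl, 5 mM KH2PO4 (pH 7.0), without and with 10 molar equivalents of ligand. Tm was taken from curve fitting, and ΔTm = Tm(DNA+ligand) − Tm(DNA). Runs were done in triplicate and averaged.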

[2] = Binding affinity to synthetic 20-mer hairpin duplex DNA assessed as change in melting temperature at 10 molar equiv to DNA measured after 10 mins by circular dichroism melting analysis; summary of the method: as §1
[3] = test system: Quadruplex DNA; experiment: Binding affinity to human telomeric 23 G4 quadruplex DNA assessed as change in melting temperature at 10 molar equiv to DNA measured after 10 mins by circular dichroism melting analysis; assay type: nucleic-acid assay; summary of the method: as §1
[4] = test system: Quadruplex DNA; experiment: Binding affinity to synthetic c-KIT1 G4 quadruplex DNA assessed as change in melting temperature at 10 molar equiv to DNA measured after 10 mins by circular dichroism melting analysis; assay type: nucleic-acid assay; summary of the method: as §1
[5] = test system: Quadruplex DNA; experiment: Binding affinity to synthetic BCL2 G4 quadruplex DNA assessed as change in melting temperature at 10 molar equiv to DNA measured after 10 mins by circular dichroism melting analysis; assay type: nucleic-acid assay; summary of the method: as §1
[6] = test system: Quadruplex DNA; experiment: Binding affinity to synthetic c-MYC G4 quadruplex DNA assessed as change in chiral structure at 10 molar equiv to DNA measured after 10 mins by circular dichroism spectroscopic analysis; assay type: nucleic-acid assay
Summary of the method: (§2)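 CD spectra of annealed DNA in 20 mM KCl, 5 mM KH2PO4 (pH 7.0). G4 DNAs were at 10 µM and duplex at 15 µM. Ligand (10 mM DMSO stock) was added at 10 molar equivalents. Spectra were recorded 10 min after addition at 20 °C over 230–360 nm, averaged over three scans and baseline corrected.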

[7] = Binding affinity to synthetic 20-mer hairpin duplex DNA assessed as change in chiral structure at 10 molar equiv to DNA measured after 10 mins by circular dichroism spectroscopic analysis; summary of the method: as §2
[8] = test system: Quadruplex DNA; experiment: Binding affinity to human telomeric 23 G4 quadruplex DNA assessed as change in chiral structure at 10 molar equiv to DNA measured after 10 mins by circular dichroism spectroscopic analysis; assay type: nucleic-acid assay; summary of the method: as §2
[9] = test system: Quadruplex DNA; experiment: Binding affinity to synthetic BCL2 G4 quadruplex DNA assessed as change in chiral structure at 10 molar equiv to DNA measured after 10 mins by circular dichroism spectroscopic analysis; assay type: nucleic-acid assay; summary of the method: as §2
[10] = test system: Quadruplex DNA; experiment: Binding affinity to synthetic c-KIT1 G4 quadruplex DNA assessed as change in chiral structure at 10 molar equiv to DNA measured after 10 mins by circular dichroism spectroscopic analysis; assay type: nucleic-acid assay; summary of the method: as §2

Row | SMILES | ΔTm [1] | ΔTm [2] | ΔTm [3] | ΔTm [4] | ΔTm [5] | Activity [6] | deltaTm [1] | Activity [7] | Activity [8] | deltaTm [2] | deltaTm [3] | deltaTm [4] | Activity [9] | Activity [10] | deltaTm [5]
1 | CC(C)(C)Nc1c(-c2ccc(Cl)cc2)nc2c3ncn(CCN4CCCC4)c3ncn12 | 6.4 °C | 1.9 °C | 2.3 °C | 2.3 °C | 4.5 °C | – | – | – | – | – | – | – | – | – | –
2 | CC(C)(C)Nc1c(-c2ccccc2F)nc2c3ncn(CCN4CCCC4)c3ncn12 | 5.8 °C | 0.3 °C | 1.1 °C | 2.1 °C | 5 °C | – | – | – | – | – | – | – | – | – | –
3 | CC(C)(C)Nc1c(-c2ccc(Cl)cc2)nc2c3ncn(CCN4CCOCC4)c3ncn12 | 1.6 °C | -0.5 °C | 0.3 °C | 1.1 °C | 2.1 °C | – | – | – | – | – | – | – | – | – | –
4 | CN(C)c1ccc(-c2nc3ccn(CCN4CCOCC4)c(=O)n3c2NC(C)(C)C)cc1 | – | – | – | – | – | inactive | inactive | inactive | inactive | inactive | inactive | inactive | inactive | inactive | inactive
5 | CC(C)(C)Nc1c(-c2ccccc2OCCN2CCCC2)nc2c3ncn(CCN4CCCC4)c3ncn12 | 8.4 °C | 2.2 °C | 4.9 °C | 4.5 °C | 7.1 °C | – | – | – | – | – | – | – | – | – | –
6 | CC(C)(C)Nc1c(-c2ccccc2OCCN2CCOCC2)nc2c3ncn(CCN4CCOCC4)c3ncn12 | 1.9 °C | 1.2 °C | 0.1 °C | 0.8 °C | 1.9 °C | – | – | – | – | – | – | – | – | – | –

Results, then the molecule that gave them:

Row | ΔTm [1] | ΔTm [2] | ΔTm [3] | ΔTm [4] | ΔTm [5] | Activity [6] | deltaTm [1] | Activity [7] | Activity [8] | deltaTm [2] | deltaTm [3] | deltaTm [4] | Activity [9] | Activity [10] | deltaTm [5] | SMILES
7 | 1.1 °C | 0.5 °C | -0.1 °C | 1.4 °C | 1.7 °C | – | – | – | – | – | – | – | – | – | – | CN(C)c1ccc(-c2nc3c4ncn(CCCN)c4ncn3c2NC(C)(C)C)cc1
8 | > 25 °C | – | 7.2 °C | 11.9 °C | 16.9 °C | – | – | – | – | – | – | – | – | – | – | CN(C)CCCn1cnc2c1ncn1c(NC(C)(C)C)c(-c3ccc(N(C)C)cc3)nc21
9 | 19.5 °C | 7.5 °C | 4.8 °C | 7.3 °C | 13.4 °C | – | – | – | – | – | – | – | – | – | – | CN(C)c1ccc(-c2nc3c4ncn(CCN5CCCC5)c4ncn3c2NC(C)(C)C)cc1
